Results: ChEMBL document CHEMBL1137220, “2-(2-(dimethylaminomethyl)phenoxy)-5-iodophenylamine: an improved serotonin transporter imaging agent” (J Med Chem, 2004)

Experiments:
[1] = Biodistribution in rat kidney was determined after 11 hours of intravenous administration of the compound; [125I]- is used as radioactive isotope; assay type: ADME, organism-based; settings: in vivo
Summary of the method: (§1)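 Rats under ether anesthesia, three per group, received 10 μCi tracer in 0.2 mL saline into the femoral vein. They were killed by cardiac excision under ether at each time point. Organs were removed, weighed and counted. Percent dose per organ was calculated against a 1%-of-injected-dose standard counted at the same time.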

[2] = Biodistribution in rat thyroid was determined after 6 hours of intravenous administration of the compound; [125I]- is used as radioactive isotope; assay type: ADME, organism-based, Thyroid gland; settings: in vivo
Summary of the method: (§2)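 Rats, three per group, under ether anaesthesia, received 10 μCi of [¹²⁵I]-labelled tracer in 0.2 mL saline into the femoral vein. They were killed by cardiac excision under ether at each time point. Organs were removed, weighed and counted. Percent dose per organ was calculated against counts of a 1% aliquot of the injected dose (100-fold diluted) counted at the same time.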

[3] = Distribution ratio in hippocampus and cerebellum was determined after 120 min of intravenous administration of the compound; [125I]- is used as radioactive isotope; assay type: ADME, tissue-based; settings: rat, 2 h
Summary of the method: (§3)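 After femoral-vein injection of 10 μCi [¹²⁵I] tracer in 0.2 mL saline under ether anaesthesia (three rats per group), brain regions were dissected, weighed and counted: cortex (frontal plus occipital), hippocampus, hypothalamus and cerebellum. %dose/g was calculated against a diluted injected-dose standard. Ratio = (region − cerebellum)/cerebellum on a %dose/g basis, with cerebellum as the background region.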

[4] = Biodistribution in rat blood was determined after 2 min of intravenous administration of the compound; [125I]- is used as radioactive isotope; assay type: ADME, organism-based; settings: in vivo; summary of the method: as §1
[5] = Biodistribution in rat blood was determined after 30 min of intravenous administration of the compound; [125I]- is used as radioactive isotope; assay type: ADME, organism-based; settings: in vivo, 0.5 h; summary of the method: as §1
[6] = Biodistribution in rat liver was determined after 30 min of intravenous administration of the compound; [125I]- is used as radioactive isotope; assay type: ADME, organism-based; settings: in vivo, 0.5 h; summary of the method: as §1
[7] = Biodistribution in rat liver was determined after 120 min of intravenous administration of the compound; [125I]- is used as radioactive isotope; assay type: ADME, organism-based; settings: in vivo, 2 h; summary of the method: as §1
[8] = Distribution ratio in cortex and cerebellum was determined after 6 hrs of intravenous administration of the compound; [125I]- is used as radioactive isotope; assay type: ADME, tissue-based; settings: rat; summary of the method: as §3
[9] = Regional brain distribution in rat striatum was determined after 240 min of intravenous administration of the compound; [125I]- is used as radioactive isotope; assay type: ADME, tissue-based; settings: in vivo, 4 h
Summary of the method: (§4)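 Rats, three per group, injected with 10 μCi tracer in 0.2 mL saline via the femoral vein under ether anesthesia and killed by cardiac excision at the stated time. Cortex (frontal plus occipital), striatum, hippocampus, cerebellum and hypothalamus were dissected, weighed and gamma-counted. Values are % dose/g, calculated by comparison with counts of a 100-fold diluted aliquot of the injected dose.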

[10] = Biodistribution in rat lung was determined after 60 min of intravenous administration of the compound; [125I]- is used as radioactive isotope; assay type: ADME, organism-based; settings: in vivo, 1 h; summary of the method: as §1
[11] = Distribution ratio in hippocampus and cerebellum was determined after 2 min of intravenous administration of the compound; [125I]- is used as radioactive isotope; assay type: ADME, tissue-based; settings: rat; summary of the method: as §3
[12] = Biodistribution in rat muscle was determined after 24 hours of intravenous administration of the compound; [125I]- is used as radioactive isotope; assay type: ADME, organism-based, Muscle tissue; settings: in vivo; summary of the method: as §2
[13] = Distribution ratio in cortex and cerebellum was determined after 2 min of intravenous administration of the compound; [125I]- is used as radioactive isotope; assay type: ADME, tissue-based; settings: rat; summary of the method: as §3
[14] = Biodistribution in rat kidney was determined after 240 min of intravenous administration of the compound; [125I]- is used as radioactive isotope; assay type: ADME, organism-based; settings: in vivo, 4 h; summary of the method: as §1
[15] = Regional brain distribution in rat cerebellum was determined after 240 min of intravenous administration of the compound; [125I]- is used as radioactive isotope; assay type: ADME, tissue-based; settings: in vivo, 4 h; summary of the method: as §4
[16] = Biodistribution in rat brain was determined after 120 min of intravenous administration of the compound; [125I]- is used as radioactive isotope; assay type: ADME, organism-based; settings: in vivo, 2 h; summary of the method: as §1
[17] = Biodistribution in rat spleen was determined after 240 min of intravenous administration of the compound; [125I]- is used as radioactive isotope; assay type: ADME, organism-based; settings: in vivo, 4 h; summary of the method: as §2
[18] = Distribution ratio in striatum and cerebellum was determined after 240 min of intravenous administration of the compound; [125I]- is used as radioactive isotope; assay type: ADME, tissue-based; settings: rat, 4 h
Summary of the method: (§5)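 Rats, three per group, given 10 μCi tracer in 0.2 mL saline into the femoral vein under ether anesthesia, then killed by cardiac excision at the stated time. Brain regions were dissected, weighed and counted. Percent dose/g was calculated against a 1% diluted aliquot of the injected dose. The ratio is (region − cerebellum)/cerebellum on a % dose/g basis, with cerebellum as background.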

[19] = Distribution ratio in hypothalamus and cerebellum was determined after 60 min of intravenous administration of the compound; [125I]- is used as radioactive isotope; assay type: ADME, tissue-based; settings: rat, 1 h; summary of the method: as §5
[20] = Biodistribution in rat spleen was determined after 60 min of intravenous administration of the compound; [125I]- is used as radioactive isotope; assay type: ADME, organism-based; settings: in vivo, 1 h; summary of the method: as §2
[21] = Biodistribution in rat heart was determined after 240 min of intravenous administration of the compound; [125I]- is used as radioactive isotope; assay type: ADME, organism-based; settings: in vivo, 4 h; summary of the method: as §1
[22] = Biodistribution in rat blood was determined after 60 min of intravenous administration of the compound; [125I]- is used as radioactive isotope; assay type: ADME, organism-based; settings: in vivo, 1 h; summary of the method: as §1
[23] = Biodistribution in rat heart was determined after 24 hours of intravenous administration of the compound; [125I]- is used as radioactive isotope; assay type: ADME, organism-based; settings: in vivo; summary of the method: as §1
[24] = Biodistribution in rat kidney was determined after 30 min of intravenous administration of the compound; [125I]- is used as radioactive isotope; assay type: ADME, organism-based; settings: in vivo, 0.5 h; summary of the method: as §1
[25] = Biodistribution in rat heart was determined after 6 hours of intravenous administration of the compound; [125I]- is used as radioactive isotope; assay type: ADME, organism-based; settings: in vivo; summary of the method: as §1
[26] = Regional brain distribution in rat hippocampus was determined after 11 hours of intravenous administration of the compound; [125I]- is used as radioactive isotope; assay type: ADME, tissue-based; settings: in vivo; summary of the method: as §4
[27] = Regional brain distribution in rat cortex was determined after 2 min of intravenous administration of the compound; [125I]- is used as radioactive isotope; assay type: ADME; settings: in vivo; summary of the method: as §4
[28] = Biodistribution in rat kidney was determined after 6 hours of intravenous administration of the compound; [125I]- is used as radioactive isotope; assay type: ADME, organism-based; settings: in vivo; summary of the method: as §1
[29] = Regional brain distribution in rat hippocampus was determined after 2 min of intravenous administration of the compound; [125I]- is used as radioactive isotope; assay type: ADME, tissue-based; settings: in vivo; summary of the method: as §4
[30] = Regional brain distribution in rat hypothalamus was determined after 30 min of intravenous administration of the compound; [125I]- is used as radioactive isotope; assay type: ADME, tissue-based; settings: in vivo, 0.5 h; summary of the method: as §4
[31] = Biodistribution in rat blood was determined after 6 hours of intravenous administration of the compound; [125I]- is used as radioactive isotope; assay type: ADME, organism-based; settings: in vivo; summary of the method: as §1
[32] = Distribution ratio in cortex and cerebellum was determined after 240 min of intravenous administration of the compound; [125I]- is used as radioactive isotope; assay type: ADME, tissue-based; settings: rat, 4 h; summary of the method: as §3
[33] = Biodistribution in rat spleen was determined after 2 min of intravenous administration of the compound; [125I]- is used as radioactive isotope; assay type: ADME, organism-based; settings: in vivo; summary of the method: as §2
[34] = Distribution ratio in cortex and cerebellum was determined after 30 min of intravenous administration of the compound; [125I]- is used as radioactive isotope; assay type: ADME, tissue-based; settings: rat, 0.5 h; summary of the method: as §3

Work on `CN(C)Cc1ccccc1Oc1ccc(I)cc1N` yielded a Dose [1] of 0.4%, a Dose [2] of 2.68% and a Dose/g [3] of 2.19%. The Dose [4] was 5.75%, the Dose [5] was 4.56% and the Dose [6] was 7.1%. It also gave a Dose [7] of 4.9%, a Dose/g [8] of 0.58% and a Dose/g [9] of 0.24%. It also gave a Dose [10] of 1.79%, a Dose/g [11] of 0.13% and a Dose [12] of 1.13%. The Dose/g [13] was 0.56%, the Dose [14] was 0.61% and the Dose/g [15] was 0.06%. For the same molecule, the Dose [16] was 1.08%, the Dose [17] was 0.13% and the Dose/g [18] was 3.11%. The Dose/g [19] was 1.92%, the Dose [20] was 0.47% and the Dose [21] was 0.08%. The Dose [22] was 3.89%, the Dose [23] was 0.02% and the Dose [24] was 2.67%. It also gave a Dose [25] of 0.08%, a Dose/g [26] of 0.01% and a Dose/g [27] of 1.16%. The Dose [28] was 0.55%, the Dose/g [29] was 0.86% and the Dose/g [30] was 1.3%. For the same molecule, the Dose [31] was 3.29%, the Dose/g [32] was 1.12% and the Dose [33] was 0.44%. The Dose/g [34] was 0.96%.
